From ChEMBL document CHEMBL1667822, “Selective antagonists of mouse trace amine-associated receptor 1 (mTAAR1): discovery of EPPTB (RO5212773)” (Bioorg Med Chem Lett, 2011)

How the values were obtained:
[1] = target: Substance-K receptor (Homo sapiens) (UniProt P21452); assay: Displacement of [125I]NKA from human recombinant NK2 receptor expressed in CHO cells; assay type: cell-based; details: concentration not given here
[2] = Clearance in mouse at 2.5 mg/kg, iv; assay type: ADME, organism-based; parameters: dose 2.5 mg/kg, route intravenous; details: in vivo
Procedure, shortened: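 Single-dose pharmacokinetics in mice comparing parenteral routes: intravenous at 2.5 mg/kg and intraperitoneal at 5 mg/kg. Plasma concentrations were followed over time. Bioavailability was derived for the ip route, and Cmax was taken from the ip plasma profile.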

[3] = target: Vasopressin V1a receptor (Homo sapiens) (UniProt P37288); assay: Displacement of [3H]AVP from human recombinant V1a receptor expressed in H recombinant CHO cells; assay type: cell-based; details: concentration not given here
[4] = species on record: Rattus norvegicus; assay: Displacement of [3H]batrachotoxinin from sodium channel in rat cerebral cortex; assay type: tissue-based; details: concentration not given here
[5] = target: Adenosine receptor A1 (Homo sapiens) (UniProt P30542); assay: Displacement of [3H]DPCPX from human recombinant A1 receptor expressed in CHO cells; assay type: cell-based; details: concentration not given here
[6] = target: C-C chemokine receptor type 1 (Homo sapiens) (UniProt P32246); assay: Displacement of [125I]MIP-1a from human recombinant CCR1 receptor expressed in HEK293 cells; assay type: cell-based; details: concentration not given here
[7] = target: Muscarinic acetylcholine receptor M2 (Homo sapiens) (UniProt P08172); assay: Displacement of [3H]AF-DX 384 from human recombinant muscarinic M2 receptor expressed in CHO cells; assay type: cell-based; details: concentration not given here
[8] = target: Beta-2 adrenergic receptor (Homo sapiens) (UniProt P07550); assay: Displacement of [3H](-)CGP 12177 from human recombinant beta2 receptor expressed in CHO cells; assay type: cell-based; details: concentration not given here
[9] = target: 5-hydroxytryptamine receptor 6 (Homo sapiens) (UniProt P50406); assay: Displacement of [3H]LSD from human recombinant 5HT6 receptor expressed in CHO cells; assay type: cell-based; details: concentration not given here
[10] = target: Nociceptin receptor (Homo sapiens) (UniProt P41146); assay: Displacement of [3H]nociceptin from human recombinant ORL1 receptor expressed in H recombinant HEK293 cells; assay type: cell-based; details: concentration not given here
[11] = target: Muscarinic acetylcholine receptor M3 (Homo sapiens) (UniProt P20309); assay: Displacement of [3H]4-DAMP from human recombinant muscarinic M3 receptor expressed in CHO cells; assay type: cell-based; details: concentration not given here
[12] = target: Adrenergic receptor alpha-2 (Rattus norvegicus) (UniProt P22086+P19328+P22909); assay: Displacement of [3H]RX8210 from alpha2 receptor in rat cerebral cortex; assay type: tissue-based; details: concentration not given here
[13] = target: Sodium-dependent serotonin transporter (Homo sapiens) (UniProt P31645); assay: Inhibition of human serotonin transporter at 10 uM
[14] = target: Cholecystokinin receptor type A (Homo sapiens) (UniProt P32238); assay: Inhibition of human cholecystokinin 1 receptor at 10 uM
[15] = target: monoamine oxidase-B (MAO-B) (Rattus norvegicus, UniProt P19643); assay: Inhibition of rat monoamine oxidase-B at 10 uM
[16] = target: Trace amine-associated receptor 1 (Rattus norvegicus, UniProt Q923Y9); assay: Antagonist activity at rat TAAR1 assessed as reversal of endogenous beta-PEA effect; assay type: functional
Procedure, shortened: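 cAMP functional assay in vitro measuring reversal of the effect of endogenous agonist beta-PEA; 100% antagonistic efficacy defined as 0% min% stimulation. Residual stimulation by beta-PEA recorded at the maximum test-compound concentration. Values are the average of at least two independent experiments; duplicates typically within a twofold margin.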

[17] = target: Small conductance calcium-activated potassium channel protein 1 (Rattus norvegicus) (UniProt P70606); assay: Displacement of [125I]apamin from SK+Ca channel in rat cerebral cortex; assay type: tissue-based; details: concentration not given here
[18] = target: D(2) dopamine receptor (Homo sapiens) (UniProt P14416); assay: Displacement of [3H]spiperone from human recombinant dopamine D2S receptor expressed in HEK293 cells; assay type: cell-based; details: concentration not given here
[19] = target: monoamine oxidase-A (MAO-A) (Rattus norvegicus, UniProt P21396); assay: Inhibition of rat monoamine oxidase-A at 10 uM
[20] = target: B2 bradykinin receptor (Homo sapiens) (UniProt P30411); assay: Displacement of [3H]bradykinin from human recombinant bradykinin B2 receptor expressed in CHO cells; assay type: cell-based; details: concentration not given here
[21] = target: Cannabinoid receptor 1 (Homo sapiens) (UniProt P21554); assay: Inhibition of human cannabinoid CB1 receptor at 10 uM
[22] = target: Thromboxane A2 receptor (Homo sapiens) (UniProt P21731); assay: Displacement of [3H]SQ 29548 from human recombinant TXA2 receptor expressed in HEK293 cells; assay type: cell-based; details: concentration not given here
[23] = species on record: Rattus norvegicus; assay: Displacement of [125I]a-dendrotoxin from K+V channel in rat cerebral cortex; assay type: tissue-based; details: concentration not given here
[24] = target: Neuropeptide Y receptor type 1 (Homo sapiens) (UniProt P25929); assay: Displacement of [125I]peptide YY from human recombinant Y1 receptor expressed in […] cell; details: concentration not given here
[25] = species on record: Rattus norvegicus; assay: Displacement of [3H]GABA from GABA receptor in rat cerebral cortex; assay type: tissue-based; details: concentration not given here
[26] = target: Neuromedin-K receptor (Homo sapiens) (UniProt P29371); assay: Displacement of [3H]SR 142801 from human recombinant NK3 receptor expressed in CHO cells; assay type: cell-based; details: concentration not given here
[27] = species on record: Rattus norvegicus; assay: Inhibition of rat GABA chloride channel at 10 uM
[28] = target: Type-1 angiotensin II receptor (Homo sapiens) (UniProt P30556); assay: Displacement of [125I][Sar1,Ile8]-AT II from human recombinant AT1 receptor expressed in HEK293 cells; assay type: cell-based; details: concentration not given here
[29] = target: Kappa-type opioid receptor (Rattus norvegicus) (UniProt P34975); assay: Displacement of [3H]U69593 from rat recombinant kappa opioid receptor expressed in CHO cells; assay type: cell-based; details: concentration not given here
[30] = target: Melatonin receptor type 1A (Homo sapiens) (UniProt P48039); assay: Displacement of [125I]2-iodomelatonin from human recombinant MT1 receptor expressed in CHO cells; assay type: cell-based; details: concentration not given here
[31] = species on record: Rattus norvegicus; assay: Inhibition of rat ca2+ channel verapamil site at 10 uM
[32] = species on record: Homo sapiens; assay: Inhibition of human vasoactive intestinal peptide receptor VPAC1 at 10 uM
[33] = target: T1, Trace amine-associated receptor 1 (Homo sapiens, UniProt Q96RJ0); assay: Inhibition of human TAAR1
T1 sequence (Q96RJ0 whole entry): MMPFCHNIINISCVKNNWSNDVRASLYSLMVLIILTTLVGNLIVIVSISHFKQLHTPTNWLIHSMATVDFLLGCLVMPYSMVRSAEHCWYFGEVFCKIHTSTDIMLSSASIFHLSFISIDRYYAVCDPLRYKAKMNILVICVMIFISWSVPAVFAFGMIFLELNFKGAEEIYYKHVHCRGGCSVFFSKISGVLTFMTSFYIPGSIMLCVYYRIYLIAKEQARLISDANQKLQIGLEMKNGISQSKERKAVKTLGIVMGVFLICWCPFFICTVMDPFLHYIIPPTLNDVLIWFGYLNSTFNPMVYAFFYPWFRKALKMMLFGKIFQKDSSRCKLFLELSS
Procedure, shortened: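 In vitro cAMP functional assay with antagonism read as reversal of the response to the endogenous agonist beta-PEA. Efficacy was scaled so that 100% equals 0% minimum stimulation. Residual beta-PEA stimulation was taken at the highest test-compound concentration. Values are means of at least two independent experiments, with duplicates typically within a twofold margin.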

Sequence of monoamine oxidase-B (MAO-B) (P19643 whole entry): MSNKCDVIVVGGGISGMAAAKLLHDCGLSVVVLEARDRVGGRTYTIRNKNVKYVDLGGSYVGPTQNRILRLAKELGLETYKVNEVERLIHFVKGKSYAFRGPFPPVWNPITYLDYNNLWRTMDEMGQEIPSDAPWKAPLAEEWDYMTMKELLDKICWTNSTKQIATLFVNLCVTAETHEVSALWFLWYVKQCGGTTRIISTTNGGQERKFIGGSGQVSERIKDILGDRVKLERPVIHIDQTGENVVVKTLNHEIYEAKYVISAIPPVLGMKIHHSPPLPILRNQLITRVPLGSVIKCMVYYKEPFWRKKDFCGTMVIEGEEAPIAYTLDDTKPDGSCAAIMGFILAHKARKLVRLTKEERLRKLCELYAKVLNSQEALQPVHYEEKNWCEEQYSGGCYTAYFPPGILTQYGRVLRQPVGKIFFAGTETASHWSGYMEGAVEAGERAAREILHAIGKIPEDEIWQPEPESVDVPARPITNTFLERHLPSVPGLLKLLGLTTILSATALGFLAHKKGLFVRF
Sequence of D(2) dopamine receptor (Homo sapiens) (P14416 whole entry): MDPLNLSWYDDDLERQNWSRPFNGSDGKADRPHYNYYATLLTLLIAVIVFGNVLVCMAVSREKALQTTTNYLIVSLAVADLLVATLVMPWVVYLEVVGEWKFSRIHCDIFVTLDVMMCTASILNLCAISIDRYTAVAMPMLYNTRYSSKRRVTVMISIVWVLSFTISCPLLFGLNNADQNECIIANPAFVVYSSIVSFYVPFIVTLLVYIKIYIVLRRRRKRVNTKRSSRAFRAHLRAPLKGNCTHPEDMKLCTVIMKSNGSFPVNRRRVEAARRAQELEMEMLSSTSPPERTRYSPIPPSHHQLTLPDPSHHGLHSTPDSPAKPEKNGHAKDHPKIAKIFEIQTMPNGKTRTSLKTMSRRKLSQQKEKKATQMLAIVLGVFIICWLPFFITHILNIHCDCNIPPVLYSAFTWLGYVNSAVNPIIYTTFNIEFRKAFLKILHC
Sequence of Muscarinic acetylcholine receptor M2 (Homo sapiens) (P08172 whole entry): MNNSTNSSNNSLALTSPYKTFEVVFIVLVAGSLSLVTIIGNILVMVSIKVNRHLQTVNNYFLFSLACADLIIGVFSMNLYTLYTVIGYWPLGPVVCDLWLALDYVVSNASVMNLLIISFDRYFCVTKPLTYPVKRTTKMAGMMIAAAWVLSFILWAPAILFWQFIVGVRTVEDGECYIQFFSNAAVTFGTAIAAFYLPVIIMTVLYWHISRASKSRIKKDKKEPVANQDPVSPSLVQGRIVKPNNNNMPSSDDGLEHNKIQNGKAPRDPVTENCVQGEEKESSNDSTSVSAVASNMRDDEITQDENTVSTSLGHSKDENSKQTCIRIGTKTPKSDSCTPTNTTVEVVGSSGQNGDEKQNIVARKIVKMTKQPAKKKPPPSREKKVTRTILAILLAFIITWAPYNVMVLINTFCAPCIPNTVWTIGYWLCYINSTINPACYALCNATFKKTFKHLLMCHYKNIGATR
Sequence of Beta-2 adrenergic receptor (Homo sapiens) (P07550 whole entry, looked up): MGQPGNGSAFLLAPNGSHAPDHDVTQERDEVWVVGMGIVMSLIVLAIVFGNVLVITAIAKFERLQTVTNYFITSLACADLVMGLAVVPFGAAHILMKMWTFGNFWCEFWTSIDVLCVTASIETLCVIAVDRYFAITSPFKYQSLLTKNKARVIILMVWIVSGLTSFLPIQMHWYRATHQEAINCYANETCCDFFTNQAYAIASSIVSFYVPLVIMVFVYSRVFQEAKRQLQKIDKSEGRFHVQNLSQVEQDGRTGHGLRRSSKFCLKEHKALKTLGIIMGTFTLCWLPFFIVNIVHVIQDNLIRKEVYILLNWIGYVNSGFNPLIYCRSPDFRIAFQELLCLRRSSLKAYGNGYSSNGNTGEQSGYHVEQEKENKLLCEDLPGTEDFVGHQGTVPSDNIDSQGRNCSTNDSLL
Sequence of Melatonin receptor type 1A (Homo sapiens) (P48039 whole entry): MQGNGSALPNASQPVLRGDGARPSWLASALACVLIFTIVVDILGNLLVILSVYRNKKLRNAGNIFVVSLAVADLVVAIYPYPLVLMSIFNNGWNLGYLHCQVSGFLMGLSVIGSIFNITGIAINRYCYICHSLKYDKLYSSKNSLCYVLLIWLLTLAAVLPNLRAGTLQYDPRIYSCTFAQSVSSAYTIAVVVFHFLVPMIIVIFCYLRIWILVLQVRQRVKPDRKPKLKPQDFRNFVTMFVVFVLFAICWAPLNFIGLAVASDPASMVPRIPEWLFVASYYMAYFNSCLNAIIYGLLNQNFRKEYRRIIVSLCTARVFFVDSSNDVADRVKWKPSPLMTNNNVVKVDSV
Sequence of Substance-K receptor (Homo sapiens) (P21452 whole entry): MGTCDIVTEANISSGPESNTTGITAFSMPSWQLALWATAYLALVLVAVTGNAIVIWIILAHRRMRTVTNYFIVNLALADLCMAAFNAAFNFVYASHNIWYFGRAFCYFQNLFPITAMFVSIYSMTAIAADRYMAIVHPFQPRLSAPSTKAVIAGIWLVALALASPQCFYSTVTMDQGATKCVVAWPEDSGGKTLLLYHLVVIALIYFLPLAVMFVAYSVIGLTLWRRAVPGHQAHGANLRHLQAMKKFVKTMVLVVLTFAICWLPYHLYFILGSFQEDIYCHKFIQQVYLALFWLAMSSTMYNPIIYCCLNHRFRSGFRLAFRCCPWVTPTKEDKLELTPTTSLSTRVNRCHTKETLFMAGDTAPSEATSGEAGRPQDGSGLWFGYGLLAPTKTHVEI
Sequence of Cholecystokinin receptor type A (Homo sapiens) (P32238 whole entry): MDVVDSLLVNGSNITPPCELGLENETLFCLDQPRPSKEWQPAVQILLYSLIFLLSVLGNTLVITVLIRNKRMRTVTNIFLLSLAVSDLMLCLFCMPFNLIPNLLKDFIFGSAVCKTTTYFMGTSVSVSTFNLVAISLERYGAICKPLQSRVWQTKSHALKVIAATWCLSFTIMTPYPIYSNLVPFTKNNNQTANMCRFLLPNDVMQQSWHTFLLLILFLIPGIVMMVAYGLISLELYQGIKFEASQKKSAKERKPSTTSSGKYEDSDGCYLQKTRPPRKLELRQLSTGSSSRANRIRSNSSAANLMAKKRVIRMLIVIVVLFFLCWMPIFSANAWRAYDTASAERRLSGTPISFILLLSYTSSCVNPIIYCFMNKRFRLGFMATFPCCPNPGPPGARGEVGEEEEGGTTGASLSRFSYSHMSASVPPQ
Sequence of Nociceptin receptor (Homo sapiens) (P41146 whole entry): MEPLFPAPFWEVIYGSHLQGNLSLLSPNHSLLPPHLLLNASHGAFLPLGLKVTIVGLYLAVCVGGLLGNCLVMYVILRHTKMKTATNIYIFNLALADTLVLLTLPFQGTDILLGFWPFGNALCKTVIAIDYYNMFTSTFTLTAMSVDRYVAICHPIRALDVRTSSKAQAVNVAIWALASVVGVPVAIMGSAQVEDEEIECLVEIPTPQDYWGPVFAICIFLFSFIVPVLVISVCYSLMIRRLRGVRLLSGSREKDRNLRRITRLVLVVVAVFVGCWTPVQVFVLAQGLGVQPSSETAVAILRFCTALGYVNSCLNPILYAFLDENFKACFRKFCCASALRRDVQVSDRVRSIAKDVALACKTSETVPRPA
Sequence of Sodium-dependent serotonin transporter (Homo sapiens) (P31645 whole entry, looked up): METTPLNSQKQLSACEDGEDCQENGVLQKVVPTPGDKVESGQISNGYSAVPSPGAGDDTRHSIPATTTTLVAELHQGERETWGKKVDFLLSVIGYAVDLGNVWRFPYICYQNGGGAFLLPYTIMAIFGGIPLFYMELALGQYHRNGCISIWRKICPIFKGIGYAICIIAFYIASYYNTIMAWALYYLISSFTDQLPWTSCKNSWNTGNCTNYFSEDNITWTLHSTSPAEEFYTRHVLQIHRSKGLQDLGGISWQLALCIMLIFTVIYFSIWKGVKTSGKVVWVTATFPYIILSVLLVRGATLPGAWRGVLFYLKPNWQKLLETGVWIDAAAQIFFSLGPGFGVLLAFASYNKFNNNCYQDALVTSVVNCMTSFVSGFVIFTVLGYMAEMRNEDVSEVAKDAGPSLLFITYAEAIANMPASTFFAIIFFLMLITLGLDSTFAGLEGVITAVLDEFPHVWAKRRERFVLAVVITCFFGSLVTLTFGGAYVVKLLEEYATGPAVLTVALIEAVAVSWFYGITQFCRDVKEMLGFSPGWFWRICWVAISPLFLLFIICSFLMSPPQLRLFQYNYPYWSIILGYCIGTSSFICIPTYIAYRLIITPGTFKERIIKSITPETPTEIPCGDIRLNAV
Sequence of B2 bradykinin receptor (Homo sapiens) (P30411 whole entry): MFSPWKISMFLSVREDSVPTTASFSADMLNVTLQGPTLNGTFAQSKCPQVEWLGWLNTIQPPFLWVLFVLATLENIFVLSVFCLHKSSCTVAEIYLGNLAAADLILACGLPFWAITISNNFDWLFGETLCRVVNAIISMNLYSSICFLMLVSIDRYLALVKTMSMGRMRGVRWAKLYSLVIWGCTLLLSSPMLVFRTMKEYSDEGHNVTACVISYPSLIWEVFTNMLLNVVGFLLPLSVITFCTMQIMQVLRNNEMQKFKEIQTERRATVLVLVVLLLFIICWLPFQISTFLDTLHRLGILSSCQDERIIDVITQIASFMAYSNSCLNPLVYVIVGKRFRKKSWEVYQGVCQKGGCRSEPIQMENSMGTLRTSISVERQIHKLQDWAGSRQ
Sequence of Thromboxane A2 receptor (Homo sapiens) (P21731 whole entry): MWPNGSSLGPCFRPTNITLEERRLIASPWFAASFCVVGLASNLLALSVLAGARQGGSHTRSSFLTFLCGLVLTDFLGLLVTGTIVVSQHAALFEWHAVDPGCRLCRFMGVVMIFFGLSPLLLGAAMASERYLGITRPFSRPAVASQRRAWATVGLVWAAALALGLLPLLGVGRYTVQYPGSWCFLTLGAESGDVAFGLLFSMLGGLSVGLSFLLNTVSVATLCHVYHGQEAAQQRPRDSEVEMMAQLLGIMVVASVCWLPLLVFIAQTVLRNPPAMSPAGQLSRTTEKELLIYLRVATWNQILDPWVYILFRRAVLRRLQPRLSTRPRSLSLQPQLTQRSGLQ

`CCOc1cccc(NC(=O)c2ccc(N3CCCC3)c(C(F)(F)F)c2)c1` showed an inhibition [1] of 19%, a clearance [2] of 87 mL/min/kg and an inhibition [3] of 9%. It also gave an inhibition [4] of 88%, an inhibition [5] of 50% and an inhibition [6] of 0%. For the same compound, the inhibition [7] was -1%, the inhibition [8] was 6% and the inhibition [9] was 7%. For the same compound, the inhibition [10] was 15%, the inhibition [11] was -10% and the inhibition [12] was 23%. For the same compound, the inhibition [13] was -7%, the inhibition [14] was 57% and the inhibition at 10 µM [15] was 39%. For the same compound, the IC50 [16] was 4.54 µM, the inhibition [17] was 0% and the inhibition [18] was 9%. It also gave an inhibition at 10 µM [19] of 61%, an inhibition [20] of 2% and an inhibition [21] of 38%. It also gave an inhibition [22] of 8%, an inhibition [23] of -3% and an inhibition [24] of 4%. It also gave an inhibition [25] of 10%, an inhibition [26] of 22% and an inhibition [27] of 63%. For the same compound, the inhibition [28] was 5%, the inhibition [29] was 33% and the inhibition [30] was 54%. The inhibition [31] was 16%, the inhibition [32] was 13% and the Ki [33] was > 5 µM.
